Data as given in ChEMBL document CHEMBL4052694, “Discovery of novel 5-oxa-2,6-diazaspiro[3.4]oct-6-ene derivatives as potent, selective, and orally available somatostatin receptor subtype 5 (SSTR5) antagonists for treatment of type 2 diabetes mellitus” (Bioorg Med Chem, 2017).
≈ marks a conversion by molar mass, not a printed value. Calls of active or inactive are those of the source. No cut-off for these calls is given here.

Assays:
[1] = Solubility of the compound in aqueous buffer solution at pH 6.8 after 18 hrs by HPLC analysis; assay type: physicochemical
Summary of the method: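 0.4 mg compound in 0.4 mL aqueous buffer, pH 6.8 (Japanese Pharmacopoeia second disintegration fluid). Shaken at 500 rpm at 37 °C for 18 h, then filtered; dissolved concentration measured by HPLC.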

hERG (KCNH2) = hERG (KCNH2) (Homo sapiens, UniProt Q12809); assay: Inhibition of human ERG expressed in CHO cells assessed as decrease in peak tail current at 30 uM after 5 mins at -80 mV holding potential by patch clamp assay relative to control; assay type: cell-based; details: CHO cells expressing human ERG
Sequence of hERG (KCNH2) (Q12809 whole entry): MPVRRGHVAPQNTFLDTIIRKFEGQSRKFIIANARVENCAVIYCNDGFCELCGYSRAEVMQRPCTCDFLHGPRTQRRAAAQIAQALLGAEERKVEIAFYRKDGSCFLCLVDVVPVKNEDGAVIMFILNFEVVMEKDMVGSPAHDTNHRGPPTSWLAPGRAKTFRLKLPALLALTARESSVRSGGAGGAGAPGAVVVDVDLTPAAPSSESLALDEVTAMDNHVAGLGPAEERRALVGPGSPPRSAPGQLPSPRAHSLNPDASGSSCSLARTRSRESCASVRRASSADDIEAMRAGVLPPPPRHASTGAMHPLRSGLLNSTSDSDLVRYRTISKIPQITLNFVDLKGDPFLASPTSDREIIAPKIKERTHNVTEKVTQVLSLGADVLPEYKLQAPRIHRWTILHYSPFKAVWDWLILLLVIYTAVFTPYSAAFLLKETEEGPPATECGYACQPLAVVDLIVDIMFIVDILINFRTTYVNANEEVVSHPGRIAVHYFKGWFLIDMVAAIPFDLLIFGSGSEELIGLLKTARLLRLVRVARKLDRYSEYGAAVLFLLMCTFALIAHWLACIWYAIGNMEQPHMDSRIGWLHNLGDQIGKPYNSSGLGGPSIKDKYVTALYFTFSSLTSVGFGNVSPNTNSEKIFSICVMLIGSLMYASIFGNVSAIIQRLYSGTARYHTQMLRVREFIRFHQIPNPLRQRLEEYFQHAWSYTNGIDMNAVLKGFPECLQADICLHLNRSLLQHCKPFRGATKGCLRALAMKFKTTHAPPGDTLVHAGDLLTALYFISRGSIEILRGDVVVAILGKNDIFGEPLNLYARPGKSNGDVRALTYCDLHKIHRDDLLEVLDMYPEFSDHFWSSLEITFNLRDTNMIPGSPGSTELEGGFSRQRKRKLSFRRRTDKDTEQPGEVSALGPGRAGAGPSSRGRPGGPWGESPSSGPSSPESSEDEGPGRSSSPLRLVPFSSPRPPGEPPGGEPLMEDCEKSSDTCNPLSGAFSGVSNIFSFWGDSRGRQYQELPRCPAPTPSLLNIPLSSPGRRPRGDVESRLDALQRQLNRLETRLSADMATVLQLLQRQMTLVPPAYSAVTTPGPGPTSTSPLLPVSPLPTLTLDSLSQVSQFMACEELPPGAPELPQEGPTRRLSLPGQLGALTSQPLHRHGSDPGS
Summary of the method: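 hERG-expressing CHO cells grown at 32 °C in Ham's F-12 with 10% FBS and Geneticin. Population patch clamp, perforated with 100 µg/mL amphotericin B. PBS with Ca/Mg outside; 140 mM KCl, 2 mM MgCl2, 1 mM EGTA, 20 mM HEPES pH 7.3 inside. Holding -80 mV, step to 40 mV for 2 s, then -50 mV for 2 s. Peak tail current compared before and after 5 min with compound at 30 µM, n = 4.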

[2] = target: T1, Somatostatin receptor type 5 (Mus musculus, UniProt O08858); assay: Antagonist activity at mouse SSTR5 expressed in CHO cells assessed as inhibition of SST14-induced forskolin-stimulated intracellular cAMP level incubated for 15 mins followed by forskolin stimulation for 30 mins by HTRF assay; assay type: functional, cell-based
T1 sequence (O08858 whole entry): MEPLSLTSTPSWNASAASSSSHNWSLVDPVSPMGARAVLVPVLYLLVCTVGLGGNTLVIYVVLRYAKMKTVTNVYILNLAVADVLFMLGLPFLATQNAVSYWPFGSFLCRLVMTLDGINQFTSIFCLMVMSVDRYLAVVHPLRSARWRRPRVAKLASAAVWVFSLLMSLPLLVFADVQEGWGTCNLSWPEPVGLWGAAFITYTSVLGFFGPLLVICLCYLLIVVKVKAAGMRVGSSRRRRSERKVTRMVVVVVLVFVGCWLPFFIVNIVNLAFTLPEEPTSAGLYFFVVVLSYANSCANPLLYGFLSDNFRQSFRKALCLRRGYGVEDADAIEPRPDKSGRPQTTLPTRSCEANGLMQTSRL

[3] = target: Somatostatin receptor type 5 (Homo sapiens, UniProt P35346); assay: Antagonist activity at human SSTR5 expressed in CHO cells assessed as inhibition of SST14-induced forskolin-stimulated intracellular cAMP level incubated for 15 mins followed by forskolin stimulation for 30 mins by HTRF assay; assay type: functional, cell-based
Sequence of Somatostatin receptor type 5 (Homo sapiens, UniProt P35346) (P35346 whole entry): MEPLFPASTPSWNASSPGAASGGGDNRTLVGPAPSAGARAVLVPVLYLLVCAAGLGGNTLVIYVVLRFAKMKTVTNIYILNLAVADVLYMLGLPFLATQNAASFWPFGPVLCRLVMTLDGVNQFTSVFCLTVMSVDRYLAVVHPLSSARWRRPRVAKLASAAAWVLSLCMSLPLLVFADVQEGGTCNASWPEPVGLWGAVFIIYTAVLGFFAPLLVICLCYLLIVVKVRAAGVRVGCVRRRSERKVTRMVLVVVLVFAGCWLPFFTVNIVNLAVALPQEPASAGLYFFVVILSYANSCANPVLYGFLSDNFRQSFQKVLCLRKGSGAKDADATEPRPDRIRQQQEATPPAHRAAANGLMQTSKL

[4] = 1-octanol/aqueous buffer solution partition coefficient, log D of the compound at pH 7.4 by UV-vis/HPLC method; assay type: physicochemical
Summary of the method: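 Octanol/buffer partition coefficient at pH 7.4, estimated chromatographically by HPLC with UV–vis detection, using conditions adapted from a published method.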

Mus musculus [5] = assay: Antidiabetic activity in HFD-fed C57BL/6J mouse assessed as decrease in blood glucose level at 10 mg/kg, po pretreated for 1 hr followed by glucose challenge by OGTT; assay type: functional, organism-based
Summary of the method: (§1)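 Male C57BL/6J mice on high-fat diet for ten days. Fasted overnight and grouped by weight and blood glucose at 12.5 h. Compound given orally at 1, 3, 10 or 30 mg/kg in 0.5% methylcellulose at 15 h; oral glucose 5 g/kg at 16 h.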

Mus musculus [6] = assay: Antidiabetic activity in HFD-fed C57BL/6J mouse assessed as increase in insulin secretion at 10 mg/kg, po pretreated for 1 hr followed by glucose challenge by OGTT; assay type: functional, organism-based
Mus musculus [7] = assay: Antidiabetic activity in HFD-fed C57BL/6J mouse assessed as decrease in blood glucose AUC at 10 mg/kg, po pretreated for 1 hr followed by glucose challenge after 1 hr of compound dosing measured up to 120 mins post glucose challenge by OGTT; assay type: functional, organism-based; summary of the method: as §1
Mus musculus [8] = assay: Toxicity in HFD-fed C57BL/6J mouse assessed as induction of hypoglycemia at 10 mg/kg, po after 1 hr; assay type: organism-based; details: in vivo
Mus musculus [9] = assay: Antidiabetic activity in HFD-fed C57BL/6J mouse assessed as increase in insulin secretion at 30 mg/kg, po pretreated for 1 hr followed by glucose challenge by OGTT; assay type: functional, organism-based
Mus musculus [10] = assay: Antidiabetic activity in HFD-fed C57BL/6J mouse assessed as decrease in blood glucose level at 30 mg/kg, po pretreated for 1 hr followed by glucose challenge by OGTT; assay type: functional, organism-based; summary of the method: as §1
Mus musculus [11] = assay: Antidiabetic activity in HFD-fed C57BL/6J mouse assessed as decrease in blood glucose AUC at 30 mg/kg, po pretreated for 1 hr followed by glucose challenge after 1 hr of compound dosing measured up to 120 mins post glucose challenge by OGTT; assay type: functional, organism-based; summary of the method: as §1
[12] = AUC (0 to 8 hrs) in ICR mouse at 1 mg/kg, po administered as cassette dose by LC/MS/MS analysis; assay type: ADME, organism-based; set-up: dose 1 mg/kg, time < 8 hr, route oral; details: in vivo
Summary of the method: (§2)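 Non-fasted male ICR mice, 8 weeks old, n = 3, dosed by cassette: 0.1 mg/kg iv, or 1 mg/kg po as a suspension in 0.5% methylcellulose. Plasma deproteinized with acetonitrile and measured by LC/MS/MS. AUC taken over 0–8 h.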

[13] = target: Somatostatin receptor type 1 (Homo sapiens) (UniProt P30872); assay: Inhibition of human SSTR1 at 10 uM by radioligand binding assay relative to control
Sequence of Somatostatin receptor type 1 (Homo sapiens) (P30872 whole entry): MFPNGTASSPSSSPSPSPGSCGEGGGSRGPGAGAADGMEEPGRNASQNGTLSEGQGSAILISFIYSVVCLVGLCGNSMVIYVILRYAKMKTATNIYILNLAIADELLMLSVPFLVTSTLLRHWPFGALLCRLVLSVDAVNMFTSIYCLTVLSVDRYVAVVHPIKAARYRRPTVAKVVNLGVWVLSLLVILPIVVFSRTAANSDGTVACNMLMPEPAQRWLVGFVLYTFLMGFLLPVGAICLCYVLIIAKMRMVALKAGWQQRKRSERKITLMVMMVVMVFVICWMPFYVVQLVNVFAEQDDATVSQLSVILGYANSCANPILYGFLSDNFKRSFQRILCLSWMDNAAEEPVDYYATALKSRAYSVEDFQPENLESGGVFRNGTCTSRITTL

[14] = Cmax in ICR mouse at 1 mg/kg, po administered as cassette dose by LC/MS/MS analysis; assay type: ADME, organism-based; set-up: dose 1 mg/kg, route oral; details: in vivo; summary of the method: as §2
[15] = Intrinsic clearance in human liver microsomes at 1 uM after 15 to 30 mins in presence of NADPH by LC/MS/MS analysis; assay type: ADME, microsome; details: read-out: CLH
Summary of the method: (§3)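 Liver microsomes at 0.2 mg/mL protein in 50 mM potassium phosphate buffer pH 7.4 with compound at 1 µM. Reaction started with an NADPH-generating system (5 mM MgCl2, 5 mM glucose-6-phosphate, 0.5 mM β-NADP+, 1.5 U/mL G6PDH). Stopped with acetonitrile at 15 and 30 min; analysed by LC/MS/MS. Metabolic velocity taken from the slope of concentration versus time.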

[16] = Total clearance in ICR mouse at 0.1 mg/kg, iv administered as cassette dose by LC/MS/MS analysis; assay type: ADME, organism-based; details: in vivo; summary of the method: as §2
[17] = target: Somatostatin receptor type 2 (Homo sapiens) (UniProt P30874); assay: Inhibition of human SSTR2 at 10 uM by radioligand binding assay relative to control
Sequence of Somatostatin receptor type 2 (Homo sapiens) (P30874 whole entry): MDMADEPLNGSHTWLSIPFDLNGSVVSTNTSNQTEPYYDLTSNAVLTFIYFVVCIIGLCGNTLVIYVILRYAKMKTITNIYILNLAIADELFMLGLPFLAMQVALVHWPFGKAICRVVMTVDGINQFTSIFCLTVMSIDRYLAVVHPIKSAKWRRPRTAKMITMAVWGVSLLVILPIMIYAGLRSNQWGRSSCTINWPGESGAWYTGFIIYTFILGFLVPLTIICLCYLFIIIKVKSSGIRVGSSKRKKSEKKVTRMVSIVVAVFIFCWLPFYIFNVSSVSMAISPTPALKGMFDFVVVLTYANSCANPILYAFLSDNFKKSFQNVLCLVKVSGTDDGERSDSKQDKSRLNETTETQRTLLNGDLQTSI

[18] = Oral bioavailability in ICR mouse at 1 mg/kg administered as cassette dose by LC/MS/MS analysis; assay type: ADME, organism-based; details: in vivo; summary of the method: as §2
Mus musculus [19] = assay: Antidiabetic activity in HFD-fed C57BL/6J mouse assessed as decrease in blood glucose level at 100 mg/kg, po pretreated for 1 hr followed by glucose challenge after 1 hr of compound dosing measured up to 120 mins post glucose challenge by OGTT; assay type: functional, organism-based
Summary of the method: (§4)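 Male C57BL/6J mice on high-fat diet for ten days. Fasted from morning and grouped by weight and blood glucose at 4 h. Vehicle (0.5% methylcellulose) or compound given orally at 5.5 h; oral glucose 5 g/kg given 1 h later.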

Mus musculus [20] = assay: Antidiabetic activity in HFD-fed C57BL/6J mouse assessed as increase in insulin secretion at 100 mg/kg, po pretreated for 1 hr followed by glucose challenge after 1 hr of compound dosing measured up to 120 mins post glucose challenge by OGTT
[21] = target: Somatostatin receptor type 3 (Homo sapiens) (UniProt P32745); assay: Inhibition of human SSTR3 at 10 uM by radioligand binding assay relative to control
Sequence of Somatostatin receptor type 3 (Homo sapiens) (P32745 whole entry): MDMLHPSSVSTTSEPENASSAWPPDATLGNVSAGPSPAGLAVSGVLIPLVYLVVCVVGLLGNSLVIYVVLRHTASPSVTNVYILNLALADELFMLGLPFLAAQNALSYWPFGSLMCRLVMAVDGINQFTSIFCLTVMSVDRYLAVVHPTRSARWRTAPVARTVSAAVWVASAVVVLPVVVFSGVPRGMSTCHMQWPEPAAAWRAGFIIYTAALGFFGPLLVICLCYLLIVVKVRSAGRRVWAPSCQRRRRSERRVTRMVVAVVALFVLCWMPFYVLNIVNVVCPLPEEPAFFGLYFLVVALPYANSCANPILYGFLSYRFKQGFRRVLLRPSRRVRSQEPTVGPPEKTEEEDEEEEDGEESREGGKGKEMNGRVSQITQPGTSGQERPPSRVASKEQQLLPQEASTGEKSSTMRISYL

Mus musculus [22] = assay: Antidiabetic activity in HFD-fed SSTR5 knockout C57BL/6J mouse assessed as decrease in blood glucose level administered po pretreated for 1 hr followed by glucose challenge after 1 hr of compound dosing measured up to 120 mins post glucose challenge by OGTT; assay type: functional, organism-based
[23] = Intrinsic clearance in mouse liver microsomes at 1 uM after 15 to 30 mins in presence of NADPH by LC/MS/MS analysis; assay type: ADME, microsome; details: read-out: CLH; summary of the method: as §3
[24] = Tmax in ICR mouse at 1 mg/kg, po administered as cassette dose by LC/MS/MS analysis; assay type: ADME, organism-based; details: in vivo; summary of the method: as §2
Mus musculus [25] = assay: Antidiabetic activity in HFD-fed C57BL/6J mouse assessed as decrease in blood glucose level administered po pretreated for 1 hr followed by glucose challenge after 1 hr of compound dosing measured up to 120 mins post glucose challenge by OGTT; assay type: functional, organism-based; summary of the method: as §1
[26] = target: Somatostatin receptor type 4 (Homo sapiens) (UniProt P31391); assay: Inhibition of human SSTR4 at 10 uM by radioligand binding assay relative to control
Sequence of Somatostatin receptor type 4 (Homo sapiens) (P31391 whole entry): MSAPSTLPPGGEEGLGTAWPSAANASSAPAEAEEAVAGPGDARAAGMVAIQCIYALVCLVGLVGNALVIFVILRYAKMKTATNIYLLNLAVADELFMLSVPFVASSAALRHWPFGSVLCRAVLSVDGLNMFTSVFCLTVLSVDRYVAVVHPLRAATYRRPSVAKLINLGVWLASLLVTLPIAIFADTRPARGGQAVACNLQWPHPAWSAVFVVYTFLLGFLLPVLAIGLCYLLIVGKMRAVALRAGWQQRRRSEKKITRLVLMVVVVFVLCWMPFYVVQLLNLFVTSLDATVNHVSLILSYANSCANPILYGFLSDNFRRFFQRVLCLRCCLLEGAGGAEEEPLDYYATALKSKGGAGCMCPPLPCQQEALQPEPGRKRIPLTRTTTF

[27] = Volume of distribution at steady state in ICR mouse at 0.1 mg/kg, iv administered as cassette dose by LC/MS/MS analysis; assay type: ADME, organism-based; details: in vivo, read-out: Vdss; summary of the method: as §2
Mus musculus [28] = assay: Antidiabetic activity in HFD-fed C57BL/6J mouse assessed as decrease in blood glucose AUC at 100 mg/kg, po pretreated for 1 hr followed by glucose challenge after 1 hr of compound dosing measured up to 120 mins post glucose challenge by OGTT; assay type: functional, organism-based; summary of the method: as §4
Mus musculus [29] = assay: Toxicity in HFD-fed C57BL/6J mouse assessed as induction of hypoglycemia at 100 mg/kg, po after 1 hr; assay type: organism-based; details: in vivo

IC50 [2] [nM]	IC50 [3] [nM]	logD [4]	SMILES	inhibition at 5 min, 30 µM (hERG (KCNH2)) [%]	also measured
33	9	3.3	CCOc1cc(CN2CC3(CC(c4ccc(C(=O)O)cc4)=NO3)C2)cc(OCC)c1-c1ccc(F)cc1	65	solubility at 18 h [1]: 1.3 µg/mL (≈ 2.58 µM)
–	–	–	COc1ccc(Cl)cc1C(=O)NCCc1ccc(S(=O)(=O)NC(=O)NC2CCCCC2)cc1 [GLYBURIDE]	–	Activity (Mus musculus [5]): Active; Activity (Mus musculus [6]): Active; Activity (Mus musculus [7]): Active; Activity (Mus musculus [8]): Toxic
210	130	3.3	CCOc1cc(CN2CC3(CC([C@H]4CC[C@@H](C(=O)O)CC4)=NO3)C2)cc(OCC)c1-c1ccc(F)cc1	33	–
31	46	3.5	CCOc1cc(CN2CC3(CC(c4ccc(C(=O)O)cc4Cl)=NO3)C2)cc(OCC)c1-c1ccc(F)cc1	40	–
–	–	–	Cn1c(=O)cc(N2CCC[C@@H](N)C2)n(Cc2ccccc2C#N)c1=O	–	Activity (Mus musculus [9]): Active; Activity (Mus musculus [10]): Active; Activity (Mus musculus [11]): Active
150	150	–	CCOc1cc(CN2CC3(CC(c4ccc(C(N)=O)cc4)=NO3)C2)cc(OCC)c1-c1ccc(F)cc1	–	–
2000	95	3.6	CCOc1cc(C(C)N2CC3(CC(c4ccc(C(=O)O)cc4)=NO3)C2)cc(OCC)c1-c1ccc(F)cc1 (configuration not stated)	14	–
> 10000	> 10000	2.8	CCOc1cc(C(=O)N2CC3(CC(c4ccc(C(=O)O)cc4)=NO3)C2)cc(OCC)c1-c1ccc(F)cc1	7.9	–
> 10000	> 10000	3.1	CCOc1cc(CN2CC3(CC(c4ccccc4C(=O)O)=NO3)C2)cc(OCC)c1-c1ccc(F)cc1	4.5	–
120	200	2.9	CCOc1cc(CN2CC3(CC(N4CC(C(=O)O)C4)=NO3)C2)cc(OCC)c1-c1ccc(F)cc1	8.1	–
38	30	3.2	CCOc1cc(CN2CC3(CC([C@H]4CC[C@H](C(=O)O)CC4)=NO3)C2)cc(OCC)c1-c1ccc(F)cc1	15	–
74	220	–	CCOc1cc(CN2CC3(CC(c4ccc(CC(=O)O)cc4)=NO3)C2)cc(OCC)c1-c1ccc(F)cc1	–	–
980	2800	–	CCOc1cc(CN2CC3(CC(c4ccccc4)=NO3)C2)cc(OCC)c1-c1ccc(F)cc1	–	–
21	140	3.5	CCOc1cc(CN2CC3(CC(c4ccc(C(=O)O)cc4C)=NO3)C2)cc(OCC)c1-c1ccc(F)cc1	18	–
430	1000	–	CCOc1cc(CN2CC3(CC(c4ccc(CO)cc4)=NO3)C2)cc(OCC)c1-c1ccc(F)cc1	–	–
220	3200	–	CCOc1cc(CN2CC3(CC(CCC(=O)O)=NO3)C2)cc(OCC)c1-c1ccc(F)cc1	–	–
20	61	–	CCOc1cc(CN2CC3(CC(c4ccc(C(=O)O)cn4)=NO3)C2)cc(OCC)c1-c1ccc(F)cc1	–	–
260	550	–	CCOc1cc(CN2CC3(CC(c4cccc(C(=O)O)c4)=NO3)C2)cc(OCC)c1-c1ccc(F)cc1	–	–
–	–	–	CCOc1cc(CN2CC3(CC(N4CCC(C(=O)O)CC4)=NO3)C2)cc(OCC)c1-c1ccc(F)cc1	5.6	AUC(0-t) at 8 h [12]: 332 ng·h/mL; inhibition [13]: 11%; Cmax [14]: 74.8 ng/mL; microsomal CLint at 1 µM [15]: < 10 µL/min/mg; clearance [16]: 29.3 mL/min/kg; inhibition [17]: 8%; solubility at 18 h [1]: 260 µg/mL (≈ 508 µM); bioavailability [18]: 58%; Activity (Mus musculus [19]): Active; Activity (Mus musculus [20]): Active; inhibition [21]: 14%; Activity (Mus musculus [22]): inactive; microsomal CLint at 1 µM [23]: 19 µL/min/mg; Tmax [24]: 2 h; Activity (Mus musculus [25]): Dose-dependent effect; inhibition [26]: 10%; Vd [27]: 3.05 L/kg; Activity (Mus musculus [28]): Active; Activity (Mus musculus [29]): Non-Toxic
48	190	2.9	CCOc1cc(CN2CC3(CC(N4CCC(C(=O)O)C4)=NO3)C2)cc(OCC)c1-c1ccc(F)cc1 (configuration not stated)	17	–
